Results on 13 compounds are retold here after ChEMBL document CHEMBL4196015, “Synthesis of coumarin-theophylline hybrids as a new class of anti-tubercular and anti-microbial agents” (2018).

In brackets after ≈: the same amount, converted by molar mass.

One may read the MIC as the lowest concentration found to suppress growth.

Assay [1] relates to Mycobacterium tuberculosis. The assay is described as follows: Antitubercular activity against Mycobacterium tuberculosis H37Rv ATCC 27294 at 7.8 ug/ml after 5 days by microplate alamar blue assay. The assay is classed as functional. An outline of the steps: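 Single-concentration primary screen at 7.8 µg/mL against M. tuberculosis H37Rv (ATCC-27294) by MABA, read as percent inhibition. Run in Middlebrook 7H9 broth, with BACTEC 12B medium also cited, at 37 °C for 5 days. Then 1:1 Alamar Blue/10% Tween 80 added and incubated 24 h. Colour read: blue = inhibition, pink = growth.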
On the technique in general: Alamar Blue is a resazurin reagent that responds to reducing activity.

Assay [2] relates to Mycobacterium tuberculosis. The assay is described as follows: Antitubercular activity against Mycobacterium tuberculosis H37Rv ATCC 27294 after 5 days by microplate alamar blue assay. Type of assay: functional. To be noted: H37Rv ATCC 27294, 120 h. An outline of the steps:
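Retest of compounds above 90% inhibition in the primary screen. Two-fold serial dilution on plate in Middlebrook 7H9 broth, in triplicate. Isoniazid as positive control. Plates sealed, 37 °C for 5 days. Then 1:1 Alamar Blue/10% Tween 80 added, 24 h more. Blue = inhibition, pink = growth. MIC taken as lowest inhibiting concentration.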

For assay [3], the system named is Staphylococcus aureus. The assay can be described thus: Antibacterial activity against Staphylococcus aureus after 24 hrs by broth microdilution method. The assay is classed as functional. In outline: (§1)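 Broth microdilution, 96-well. Inoculum from 24 h broth cultures adjusted to 0.5 McFarland. Compounds dissolved in DMSO at 1 mg/mL (stock), two-fold serial dilutions in tryptone broth (1000 to 3.9 μg/mL). Positive controls: tetracyclin for bacteria, nystatin for fungi. Incubated 37 °C, 24 h. Then 0.01% aqueous resazurin added for viability. MIC = lowest concentration inhibiting growth.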

Assay [4] concerns Escherichia coli. The assay can be described thus: Antibacterial activity against Escherichia coli after 24 hrs by broth microdilution method. Type of assay: functional. An outline of the steps:
as §1
(In general: In broth dilution the organism is exposed to a series of concentrations in liquid medium.)

Assay [5] has as its system Salmonella typhi. The assay is described as follows: Antibacterial activity against Salmonella typhi after 24 hrs by broth microdilution method. The assay is classed as functional, Salmonella enterica subsp. enterica serovar Typhi. To be noted: Salmonella enterica. An outline of the steps:
as §1

In assay [6] the test system is Candida albicans. The assay can be described thus: Antifungal activity against Candida albicans after 24 hrs by broth microdilution method. The assay is classed as functional. An outline of the steps: as §1

Turning to `Cn1c(=O)c2ncn(Cc3cc(=O)oc4ccc(C(C)(C)C)cc34)c2n(C)c1=O`, the Activity in assay [1] amounted to 96%. The MIC in assay [2] was 0.48 µg/mL (≈ 1.22 µM); in assay [3], 7.8 µg/mL (≈ 19.8 µM); in assay [4] it was 3.9 µg/mL (≈ 9.89 µM); in assay [5], 7.8 µg/mL (≈ 19.8 µM); in assay [6], 62.5 µg/mL (≈ 158 µM).

In assay [1], `Cn1c(=O)c2ncn(Cc3cc(=O)oc4c3ccc3ccccc34)c2n(C)c1=O` registered an Activity of 16%. Also, the MIC in assay [3] was determined as 15.6 µg/mL (≈ 40.2 µM); in assay [4] it was 15.6 µg/mL (≈ 40.2 µM); in assay [5] it was 62.5 µg/mL (≈ 161 µM); in assay [6], 62.5 µg/mL (≈ 161 µM).

As for `Cc1cc(C)c2c(Cn3cnc4c(=O)n(C)c(=O)n(C)c43)cc(=O)oc2c1`, in assay [1], the Activity was 94%. For the same compound, the MIC in assay [2] turned out to be 0.97 µg/mL (≈ 2.65 µM); in assay [3], 15.6 µg/mL (≈ 42.6 µM); in assay [4], 125 µg/mL (≈ 341 µM); in assay [5], 250 µg/mL (≈ 682 µM); in assay [6], 250 µg/mL (≈ 682 µM).

Take `Cc1ccc2c(Cn3cnc4c(=O)n(C)c(=O)n(C)c43)cc(=O)oc2c1`: the Activity in assay [1] amounted to 92%. For the same compound, the MIC in assay [2] is 1.95 µg/mL (≈ 5.53 µM); in assay [3], 62.5 µg/mL (≈ 177 µM); in assay [4] it was 31.3 µg/mL (≈ 88.8 µM); in assay [5] it was 125 µg/mL (≈ 355 µM); in assay [6], 31.3 µg/mL (≈ 88.8 µM).

In assay [1], `Cn1c(=O)c2ncn(Cc3cc(=O)oc4ccc5ccccc5c34)c2n(C)c1=O` showed an Activity of 92%. Further, the MIC in assay [2] was determined as 1.95 µg/mL (≈ 5.02 µM); in assay [3], 7.8 µg/mL (≈ 20.1 µM); in assay [4] it was 7.8 µg/mL (≈ 20.1 µM); in assay [5], 15.6 µg/mL (≈ 40.2 µM); in assay [6], 62.5 µg/mL (≈ 161 µM).

`Cn1c(=O)c2ncn(Cc3cc(=O)oc4ccc(Cl)cc34)c2n(C)c1=O`: the Activity in assay [1] was found to be 92%. The MIC in assay [2] is 3.9 µg/mL (≈ 10.5 µM); in assay [3] it was 31.3 µg/mL (≈ 84 µM); in assay [4] it was 31.3 µg/mL (≈ 84 µM); in assay [5], 62.5 µg/mL (≈ 168 µM); in assay [6], 125 µg/mL (≈ 335 µM).

In the case of `Cc1ccc2oc(=O)cc(Cn3cnc4c(=O)n(C)c(=O)n(C)c43)c2c1`, the Activity in assay [1] is 96%. The minimal inhibitory concentration (MIC) in assay [2] worked out at 0.12 µg/mL (≈ 0.341 µM); in assay [3], 3.9 µg/mL (≈ 11.1 µM); in assay [4] it was 3.9 µg/mL (≈ 11.1 µM); in assay [5], 7.8 µg/mL (≈ 22.1 µM); in assay [6], 31.3 µg/mL (≈ 88.8 µM).

Take `Cn1c(=O)c2ncn(Cc3cc(=O)oc4cc(O)ccc34)c2n(C)c1=O`: the Activity in assay [1] was determined as 15%. In addition, the MIC was 15.6 µg/mL (≈ 44 µM) in assay [3], 125 µg/mL (≈ 353 µM) in assay [4], 31.5 µg/mL (≈ 88.9 µM) in assay [5] and 62.5 µg/mL (≈ 176 µM) in assay [6].

In the case of `Cn1c(=O)c2ncn(Cc3cc(=O)oc4ccc(Br)cc34)c2n(C)c1=O`, in assay [1], the Activity turned out to be 92%. In addition, the MIC in assay [2] came out at 3.9 µg/mL (≈ 9.35 µM); in assay [3], 15.6 µg/mL (≈ 37.4 µM); in assay [4] it was 31.3 µg/mL (≈ 75 µM); in assay [5], 31.3 µg/mL (≈ 75 µM); in assay [6] it was 125 µg/mL (≈ 300 µM).

`COc1ccc2oc(=O)cc(Cn3cnc4c(=O)n(C)c(=O)n(C)c43)c2c1` returned an Activity in assay [1] of 56%. The MIC in assay [3] came to 7.8 µg/mL (≈ 21.2 µM); in assay [4], 7.8 µg/mL (≈ 21.2 µM); in assay [5], 7.8 µg/mL (≈ 21.2 µM); in assay [6], 31.3 µg/mL (≈ 85 µM).

Consider `C[C@@H]1[C@H](O)[C@@H](C)/C=C/C=C/C=C/C=C/C=C/C=C/C=C/[C@H](O[C@@H]2O[C@H](C)[C@@H](O)[C@H](N)[C@@H]2O)C[C@@H]2O[C@](O)(C[C@@H](O)C[C@@H](O)[C@H](O)CC[C@@H](O)C[C@@H](O)CC(=O)O[C@H]1C)C[C@H](O)[C@H]2C(=O)O` [AMPHOTERICIN B], for which 0.97 µg/mL (≈ 1.05 µM) was the least that counted as inhibitory in assay [6] (MIC).

Turning to `NNC(=O)c1ccncc1` [ISONIAZID], in assay [1], the Activity was 100%. Moreover, the MIC in assay [2] was 0.06 µg/mL (≈ 0.438 µM).

With `CN(C)[C@@H]1C(O)=C(C(N)=O)C(=O)[C@@]2(O)C(O)=C3C(=O)c4c(O)cccc4[C@@](C)(O)[C@H]3C[C@@H]12` [TETRACYCLINE], the MIC in assay [3], in assay [4] and in assay [5] was 3.9 µg/mL (≈ 8.78 µM) in each case.
